Experimental findings from ChEMBL document CHEMBL1125427, “Synthesis of 3-(2-pyridylethyl)benzoxazolinone derivatives: potent analgesic and antiinflammatory compounds inhibiting prostaglandin E2” (1992) are described below.

By Inhibition is commonly meant the relative decrease from the control value, in per cent. A word on the ED50: it is the midpoint of the dose-response relation.

Type in all cases: functional
The subject of assay [1] is Mus musculus. Nature of the assay: Gastric ulcerogenic activity at a dose of 300 mg/kg. The essentials:
(§1)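 Mice fasted 24 h with water available. Compound in methyl cellulose vehicle given by oral gavage at 0.5 mL/100 g body weight. Animals were killed after 4 h and stomachs examined for lesions under a dissecting microscope. Read-out: ulcer incidence per group of 8 and lesion length (mm/mouse ± SE).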

In assay [2] the test system is Mus musculus. Put plainly: Intestinal ulcerogenic activity at a dose of 60 mg/kg. The essentials: (§2)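 Fed animals were gavaged with compound on 3 consecutive days and killed 24 h after the last dose. Intestines were examined for ulcers. Read-out: ulcer incidence per group of 8 and lesion length (mm/mouse ± SE).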
Assay [3] is filed under the species Mus musculus. Put plainly: Analgesic activity in mice. Further details: concentration or dose not given beside the values. The essentials:
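Female albino mice (22 ± 2 g, local breed), groups of eight, dosed orally at 100 mg/kg as a suspension in 5% gum arabic syrup. After 1 h, 3% acetic acid was given ip at 300 mg/kg. Stretches were counted over 10 min, starting 5 min after injection. Percent activity = |n − n'|/n × 100 against syrup-only controls (n = 6).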

The subject of assay [4] is Mus musculus. Put plainly: The compound was evaluated for inhibition of edema induced by PGE at […]. In short, it runs like this: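 Mice, six per group, dosed orally at 100 mg/kg. After 60 min, PGE2 (20 μg/0.01 mL) was injected subcutaneously into the right hind paw plantar surface. Edema was measured with a dial thickness gauge and the effect expressed as percent inhibition.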

For assay [5], the system named is Mus musculus. Nature of the assay: Intestinal ulcerogenic activity at a dose of 60 mg/kg:group of 8 mouse considered for the test. In short, it runs like this:
as §2

In assay [6] the test system is Mus musculus. Nature of the assay: Gastric ulcerogenic activity at a dose of 100 mg/kg. In short, it runs like this: as §1
The subject of assay [7] is Mus musculus. Nature of the assay: The compound was evaluated for inhibition of edema induced by histamine at 10 mg/mL. The essentials:
(§3)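 Female albino mice (22 ± 2 g, local breed), six per group, housed in eights with free food and water, acclimatised at least 2 days. Compound given orally at 100 mg/kg; 60 min later 0.01 mL of the phlogistic agent (histamine or serotonin) injected subcutaneously into the right hind paw plantar surface. Paw edema measured with a dial thickness gauge; effect expressed as percent inhibition.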

The test system of assay [8] is Mus musculus. Nature of the assay: Gastric ulcerogenic activity at a dose of 60 mg/kg: 8 mice were considered for the test. The essentials: as §1
Assay [9] deals with Mus musculus. Nature of the assay: The compound was evaluated for inhibition of edema induced by bradykinin at 100 ug/mL. The essentials:
(§4)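 Mice, six per group, dosed orally at 100 mg/kg. After 60 min, 0.01 mL of phlogistic agent (arachidonic acid or bradykinin) was injected subcutaneously into the right hind paw plantar surface. Edema was measured by dial thickness gauge and the effect expressed as percent inhibition.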

In assay [10] the test system is Mus musculus. Nature of the assay: The compound was evaluated for inhibition of edema induced by serotonin at 250 ug/mL. The essentials:
as §3

Assay [11] relates to Mus musculus. Put plainly: Gastric ulcerogenic activity at a dose of 300 mg/kg: 8 mice were considered for the test. In short, it runs like this:
as §1

Assay [12] deals with Mus musculus. Put plainly: Gastric ulcerogenic activity at a dose of 60 mg/kg. In short, it runs like this:
as §1

In assay [13] the test system is Mus musculus. Put plainly: Gastric ulcerogenic activity at a dose of 100 mg/kg: 8 mice were considered for the test. The essentials: as §1
In assay [14] the test system is Mus musculus. Put plainly: Antiinflammatory activity against CPE in mice following peroral administration of 60 mg/kg. The following applies: route oral. The essentials: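 Female albino mice (22 ± 2 g), six per group, dosed orally. After 60 min, 0.01 mL of 2% carrageenan was injected subcutaneously into the right hind paw plantar surface. Edema was read with a dial thickness gauge 3 h later. ED50 was given in mg/kg po with 95% confidence limits.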

The subject of assay [15] is Mus musculus. Nature of the assay: Intestinal ulcerogenic activity at a dose of 100 mg/kg: 8 mice were considered for the test. The essentials:
as §2

Assay [16] deals with Mus musculus. Nature of the assay: Intestinal ulcerogenic activity at a dose of 300 mg/kg: 8 mice were considered for the test. The essentials: as §2
Assay [17] relates to Mus musculus. Nature of the assay: The compound was evaluated for inhibition of edema induced by arachidonic acid at 1 mg/mL. The essentials:
as §4

Assay [18] concerns Mus musculus. Put plainly: Intestinal ulcerogenic activity at a dose of 100 mg/kg. The essentials: as §2
The test system of assay [19] is Mus musculus. Put plainly: Inhibitory activity against carrageenan induced paw edema in mice. On the set-up: concentration or dose not given beside the values.
Assay [20] deals with Mus musculus. Put plainly: Intestinal ulcerogenic activity at a dose of 300 mg/kg. In short, it runs like this:
as §2

The test system of assay [21] is Mus musculus. Put plainly: Intestinal ulcerogenic activity at a dose of 60 mg/kg: 8 mice were considered for the test. The essentials: as §2

Turning to `O=c1oc2ccc(Cl)cc2n1CCc1ccccn1`, the Lesion length with Mus musculus [1] is recorded as 0.9 mm mice-1; in the assay on Mus musculus [2], 0 mm mice-1; in the assay with Mus musculus [6] it was 0.2 mm mice-1; in the assay on Mus musculus [12] it was 0 mm mice-1; in the assay on Mus musculus [18] it was 0 mm mice-1; with Mus musculus [20], 0.1 mm mice-1. The compound also yielded an Analgesic activity in the assay filed under Mus musculus [3] of 96.96%. Moreover, the Inhibition with Mus musculus [4] is 64.8%; with Mus musculus [7], 9%; in the assay with Mus musculus [9], 7%; with Mus musculus [10] it was 10.5%; in the assay with Mus musculus [17] it was 42%; in the assay on Mus musculus [19] it was 62.3%. Also, the Ulcer incidence in the assay with Mus musculus [5] was found to be 0 number/group; in the assay with Mus musculus [8], 0 number/group; with Mus musculus [11], 4 number/group; in the assay on Mus musculus [13] it was 1 number/group; in the assay with Mus musculus [15], 0 number/group; in the assay with Mus musculus [16], 1 number/group. The compound also returned an ED50 in the assay with Mus musculus [14] of 63 mg/kg.

As for `O=c1oc2ccccc2n1CCc1ccncc1`, the Ulcer incidence is given as 0 number/group with Mus musculus [21]; 0 number/group with Mus musculus [8]; 5 number/group with Mus musculus [11]; 0 number/group with Mus musculus [13]; 0 number/group in the assay with Mus musculus [15]; 2 number/group in the assay on Mus musculus [16]. The Lesion length came out at 0.9 mm mice-1 in the assay on Mus musculus [1]; 0 mm mice-1 in the assay on Mus musculus [2]; 0 mm mice-1 in the assay with Mus musculus [6]; 0 mm mice-1 with Mus musculus [12]; 0 mm mice-1 in the assay on Mus musculus [18]; 0.1 mm mice-1 in the assay with Mus musculus [20]. The Analgesic activity in the assay listed under Mus musculus [3] is given as 96.06%. Further, the Inhibition was found to be 62.2% in the assay with Mus musculus [4]; 7.6% in the assay with Mus musculus [7]; 6.4% with Mus musculus [9]; 9.4% in the assay with Mus musculus [10]; 38.9% in the assay on Mus musculus [17]; 59.1% with Mus musculus [19]. This compound returned an ED50 in the assay on Mus musculus [14] of 57 mg/kg.

For the compound `O=c1oc2ccccc2n1CCc1ccccn1`, the Ulcer incidence with Mus musculus [21] is recorded as 0 number/group; in the assay on Mus musculus [8], 0 number/group; with Mus musculus [11] it was 4 number/group; in the assay with Mus musculus [13] it was 1 number/group; in the assay on Mus musculus [15] it was 0 number/group; with Mus musculus [16], 0 number/group. Further, the Lesion length came out at 0.7 mm mice-1 in the assay with Mus musculus [1]; 0 mm mice-1 in the assay with Mus musculus [2]; 0 mm mice-1 in the assay with Mus musculus [12]; 0 mm mice-1 with Mus musculus [18]; 0.07 mm mice-1 with Mus musculus [20]. Moreover, the Analgesic activity in the assay listed under Mus musculus [3] worked out at 92.17%. Besides, the Inhibition in the assay with Mus musculus [4] stood at 56.2%; with Mus musculus [7], 5.5%; with Mus musculus [9] it was 6%; with Mus musculus [10] it was 10.2%; with Mus musculus [17], 41.3%; in the assay with Mus musculus [19] it was 55.2%. The 50% effect level with Mus musculus [14] (ED50) was put at a dose of 55 mg/kg.
